# From paper PMC4653337 (Pharmacognosy Magazine, 2015)
# Values joined by “and” are separate entries in the source; they are usually repeats but may differ in a detail not shown here. Equal values may be shown once. Where a name gives a salt, the structure may show the parent alone. Read-outs that look alike come from different tables or passages of the source.
# Tests used:
# [1] = system: A549 human lung cancer cell line; assay: Sulforhodamine B; assay type: cell-based; conditions: read-out: Growth inhibition, IC50
# Outline: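 SRB growth assay. A549 cells were grown in RPMI 1640 with 10% FBS, 2% penicillin/streptomycin and 1% amphotericin B, then seeded at 8,000 per well overnight. Cells were exposed 24, 48 or 72 h to graded test compound (0.5% DMSO final; reference drug alongside). Cells were fixed in cold 40% TCA for 1 h at 4°C and stained with 0.4% SRB for 30 min. Dye was solubilised in 10 mM Tris pH 10.5 and read at 492 nm. IC50 came from % inhibition dose-response curves.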
# [2] = system: MRC-5 human lung fibroblast; assay: Sulforhodamine B; assay type: cell-based; conditions: for IC50: Homo sapiens, read-out: Growth inhibition, IC50
# Outline: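 SRB growth assay. MRC-5 fetal lung fibroblasts were grown in MEM with 10% FBS and 1% penicillin/streptomycin at 37°C, 5% CO2, then seeded at 8,000 per well overnight. Cells were exposed 24, 48 or 72 h to graded test compound (0.5% DMSO final). Cells were fixed in cold 40% TCA at 4°C, stained with 0.4% SRB, solubilised in 10 mM Tris pH 10.5 and read at 492 nm. IC50 came from % inhibition versus concentration curves.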
# A549 cells [3] = assay: Annexin V-FITC/PI staining, flow cytometry; assay type: cell-based, human; conditions: 72 h; for percentage of early apoptotic cells (Annexin V-FITC+ PI-): negative control 1.42 ± 0.47%; for population of late apoptotic or secondary necrotic cells (Annexin V-FITC+ PI+): negative control 1.80 ± 0.30%
# Outline: (§1)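 A549 cells in RPMI 1640 with 10% FBS, 37°C, 5% CO2. Test compound in DMSO, 0.5% DMSO final. Annexin: 2.4 × 10^5 cells/well adhered overnight, 72 h exposure, 1 × 10^5 cells stained with FITC-annexin V and PI, 10,000 events per replicate. JC-1: 72 h, 15 min dye, red aggregate (FL2-A) vs green monomer (FL1-A). Mean ± SEM; at least two runs in triplicate.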
# [4] = Mitochondrial membrane potential assay; assay type: cell-based, human; conditions: human, A549 cells, Population of viable cells (P5 region, high Δψm), A549, 42 μM, untreated 91.42 ± 0.36%
# Outline: as §1
# A549 cells [5] = assay: Mitochondrial membrane potential assay; assay type: cell-based, human; conditions: A549, 14, 28, 42 μM, 72 h, dose-dependent
# Outline: as §1
# A549 cells [6] = assay: DNA fragmentation by TUNEL assay; assay type: cell-based, human; conditions: 72 h, negative control 4.27 ± 0.13%
# A549 cells [7] = assay: Cell cycle analysis; assay type: cell-based, human; conditions: 72 h; for percentage of cells at S phase: 0 μM 8.94 ± 0.23%
# Outline: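 After 72 h of test compound, adherent and floating A549 cells were pooled and fixed in 70% ethanol overnight. Cells were stained 30 min at room temperature with 50 μg/ml PI, 50 μg/ml RNase, 0.1% Triton X-100 and 1 mg/ml sodium citrate (final). DNA content was read by flow cytometry and modelled into sub-G1, G1, S and G2/M fractions. Runs were done at least twice in triplicate; one-way ANOVA/Tukey versus control.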
# caspase-3 in A549 cells = assay: Caspase-3 activity; assay type: cell-based, human; conditions: A549, 12, 24, 48 h
# caspase-8 in A549 cells = assay: Caspase-8 activity; assay type: cell-based, human; conditions: A549, 12, 24, 48 h; highest RLU at 14 μM at 24 h and 48 h
# caspase-9 in A549 cells = assay: Caspase-9 activity; assay type: cell-based, human; conditions: A549, 12, 24, 48 h; highest RLU at 14 μM at 24 h and 48 h
# A549 cells [8] = assay: Phase contrast microscopy; assay type: cell-based, human; conditions: A549, 14, 28, 42 μM, 72 h
# A549 cells [9] = conditions: A549, 48 h treatment; ref 10 (Lee et al.); cited from earlier work
# [10] = system: DNA topoisomerase I (Top 1); conditions: cited from earlier work
# [11] = system: benign prostatic hyperplasia (BPH-1) epithelial cell line; conditions: BPH-1, 10 µM and 20 µM for 48 h; cited from earlier work
# [12] = system: MDA-MB-435 breast cancer cells; conditions: MDA-MB-435, 5–50 µM for 24 h; cited from earlier work
# [13] = system: HCT-116 human colon cancer cells; conditions: cited from earlier work
# breast cancer xenografts = breast cancer xenografts in nude mice; ref 24 (Monteiro et al.); cited from earlier work
# mice = conditions: cited from earlier work
smiles,measurement,setting,value
"COc1cc(O)c(CC=C(C)C)c(O)c1C(=O)/C=C/c1ccc(O)cc1 [Xanthohumol, 2', 4, 4'-trihydroxy-3'-prenyl-6'-methoxychalcone]",IC50,"[1]; A549, 24 h",74.1 ± 1.98 µM
same,IC50,"[1]; A549, 48 h",25.5 ± 0.3 µM
same,IC50,"[1]; A549, 72 h",13.5 ± 0.82 µM
same,IC50,"[2]; MRC5, 24 h",> 282 µM and > 100 µg/mL
same,IC50,"[2]; MRC5, 48 h",149 ± 4.96 µM
same,IC50,"[2]; MRC5, 72 h",94.4 ± 1.77 µM
same,Toxicity to normal cells (MRC-5) versus cancer cells (A549),"[2]; comparison of IC50 values on MRC-5 and A549, SRB assay",less toxic to normal cells compared to cancer cells
same,percentage of early apoptotic cells (Annexin V-FITC+ PI-),"A549 cells [3]; A549, 14 μM",2.72 ± 0.59%
same,population of late apoptotic or secondary necrotic cells (Annexin V-FITC+ PI+),"A549 cells [3]; A549, 14 μM",4.90 ± 0.85%
same,percentage of early apoptotic cells (Annexin V-FITC+ PI-),"A549 cells [3]; A549, 28 μM",26.08 ± 1.50%
same,population of late apoptotic or secondary necrotic cells (Annexin V-FITC+ PI+),"A549 cells [3]; A549, 28 μM",17.05 ± 3.12%
same,percentage of early apoptotic cells (Annexin V-FITC+ PI-),"A549 cells [3]; A549, 42 μM",34.42 ± 4.41%
same,population of late apoptotic or secondary necrotic cells (Annexin V-FITC+ PI+),"A549 cells [3]; A549, 42 μM",33.27 ± 3.55%
same,"viability at 72 h, 42 µM",[4],2.88 ± 0.62%
same,Effect on mitochondrial membrane potential (Δψm),A549 cells [5],significantly reduced
same,percentage of cells with DNA fragmentation,"A549 cells [6]; A549, 28 μM",34.7 ± 0.30%
same,percentage of cells with DNA fragmentation,"A549 cells [6]; A549, 42 μM",39.2 ± 0.15%
same,percentage of cells at S phase,"A549 cells [7]; A549, 14 μM",12.34 ± 1.09%
same,percentage of cells at S phase,"A549 cells [7]; A549, 28 μM",16.43 ± 1.52%
same,percentage of cells at S phase,"A549 cells [7]; A549, 42 μM",46.95 ± 2.03%
same,Effect on sub G1 population,"A549 cells [7]; A549, increasing concentration",increased the percentage of cells arrested at sub G1 peak
same,Caspase-3 activity (RFU),caspase-3 in A549 cells,RFU values increased as concentration and treatment time increased
same,Caspase-8 activity (RLU),caspase-8 in A549 cells,significantly increased
same,Caspase-9 activity (RLU),caspase-9 in A549 cells,significantly increased
same,Morphological changes,A549 cells [8],"atrophy, size shrinkage, decrease in cell number, and detachment of cells"
same,IC50 (cytotoxic effects on A549),A549 cells [9],4.3 µg/mL
same,Effect on DNA topoisomerase I (Top 1) activity,[10],inhibition of DNA topoisomerase I (Top 1) activity
same,Cell cycle effect,[11],S phase arrest
same,Cell cycle effect,[12],S phase arrest
same,Caspase activation,[13],"Activation of all caspase-3, -8, and -9"
same,In vivo antitumor effects on isolated tumors,breast cancer xenografts,decrease in tumor-surrounding inflammatory cells and a large central necrosis
same,Organ function and homeostasis,"mice; feeding, ref 6 (Dorn et al.)",did not impair organ function and homeostasis
same,Hematological and biochemical blood analyses versus control group,"mice; oral administration, ref 25 (Vanhoecke et al.)",no difference in hematological and biochemical blood analyses
"COc1cccc2c1C(=O)c1c(O)c3c(c(O)c1C2=O)C[C@@](O)(C(=O)CO)C[C@@H]3O[C@H]1C[C@H](N)[C@H](O)[C@H](C)O1 [Doxorubicin, Doxorubicin hydrochloride, reference compound]",IC50,"[1]; A549, 24 h",2.85 ± 0.2 µM
same,IC50,"[1]; A549, 48 h",0.22 ± 0.03 µM
same,IC50,"[1]; A549, 72 h",0.02 ± 0.02 µM
same,IC50,"[2]; MRC5, 24 h",5.71 ± 0.55 µM
same,IC50,"[2]; MRC5, 48 h",2.01 ± 0.04 µM
same,IC50,"[2]; MRC5, 72 h",1.09 ± 0.1 µM
same,IC50 (cytotoxic effects on A549),A549 cells [9],0.5 µg/mL
